{"source": "ChEMBL document CHEMBL1142275", "about": "“Searching for new NO-donor aspirin-like molecules: a new class of nitrooxy-acyl derivatives of salicylic acid” (J Med Chem, 2008)", "key": {"[1]": {"experiment": "Stability in human serum assessed as half life", "format": "ADME, cell-free", "summary_of_the_method": "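Compound from 10 mM acetonitrile stock added to human serum at 37 °C (final 250 μM), incubated at 37 ± 0.5 °C. Aliquots deproteinised with acetonitrile containing 0.1% TFA, sonicated, vortexed, centrifuged 10 min at 2150 g, filtered, then RP-HPLC for parent compound and salicylic acid. First-order hydrolysis; t1/2 in h ± SD.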"}, "Plasma [2]": {"test_system": "Plasma", "experiment": "Inhibition of collagen-induced platelet aggregation in human plasma at 300 uM relative to control"}, "[3]": {"experiment": "Lipophilicity, log P of the compound", "format": "physicochemical", "conditions": "octanol/water"}, "[4]": {"experiment": "Dissociation constant, pKa of the compound", "format": "physicochemical"}, "[5]": {"experiment": "Chemical stability in aqueous buffer at pH 7.4 after 3 hrs", "format": "physicochemical", "conditions": "read-out: Stability", "summary_of_the_method": "(§1)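 10 mM acetonitrile stock added to 0.1 M HCl (pH 1) or 50 mM phosphate buffer pH 7.4 preheated to 37 °C; final compound 250 μM. Held at 37 ± 0.5 °C, aliquots taken at intervals and analysed by RP-HPLC. Value is % compound remaining unchanged at 3 h.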"}, "Aorta": {"test_system": "Aorta", "experiment": "Vasodilation activity in Wistar rat aorta assessed as relaxation of phenylephrine-induced smooth muscle contraction"}, "[6]": {"experiment": "Chemical stability in aqueous buffer at pH 1 after 3 hrs", "format": "physicochemical", "conditions": "read-out: Stability", "summary_of_the_method": "as §1"}, "Plasma [7]": {"test_system": "Plasma", "experiment": "Inhibition of collagen-induced platelet aggregation in human plasma in presence of 1H-[1,2,4]oxadiazolo[4,3-a]quinoxalin-1-one", "format": "functional, cell-free", "summary_of_the_method": "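Human PRP prepared by centrifuging citrated blood at 200 g for 20 min. Compounds (vehicle 0.5% DMSO) preincubated 10 min before collagen at 0.8-1.5 μg/mL (submaximal). Light-transmission aggregometry, stirring 1000 rpm, 37 °C, 10 min. sGC inhibitor ODQ at 50 μM. Inhibition relative to control; IC50 by non-linear regression, otherwise % inhibition at 300 μM; ≥5 experiments.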"}, "Plasma [8]": {"test_system": "Plasma", "experiment": "Inhibition of collagen-induced platelet aggregation in human plasma in presence of 1H-[1,2,4]oxadiazolo[4,3-a]quinoxalin-1-one"}, "Rattus norvegicus [9]": {"test_system": "Rattus norvegicus", "experiment": "Antiinflammatory activity against carrageenan-induced paw edema in Wistar rat at 120 mg/kg, intragastrically after 3 hrs", "format": "functional", "conditions": "route intragastric", "summary_of_the_method": "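Conscious rats, edema raised by intraplantar 0.1 ml of 1% carrageenan (in 1% CMC) into right hindpaw. […] Paw volume by water plethysmometer before and 3 h after carrageenan. Inhibition expressed relative to vehicle edema taken as 100. Groups of 6-8 animals; mean ± SEM.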"}, "Rattus norvegicus [10]": {"test_system": "Rattus norvegicus", "experiment": "Toxicity in Wistar rat assessed as lesion index at 120 mg/kg, intragastrically after 3 hrs", "format": "organism-based", "set-up": "dose 120 mg/kg, route intragastric", "conditions": "in vivo, po", "summary_of_the_method": "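Male Wistar rats, 180-200 g, fasted 24 h with water available. […] Killed after 3 h; stomachs opened along the lesser curvature and glandular mucosa examined under stereomicroscope. Each haemorrhagic lesion rated by greatest length (<1 mm = 1; 1-2 mm = 2; >2 mm = length), then summed as lesion index; mean ± SEM.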"}}, "note": "Calls of active or inactive are those of the source. The rule behind the calls is not given here.", "data": [{"smiles": "O=C(CCCCCO[N+](=O)[O-])Oc1ccccc1C(=O)O", "values": [{"measurement": "half-life", "setting": "[1]", "value": 122, "unit": "min"}, {"measurement": "inhibition at 300 µM", "setting": "Plasma [2]", "value": 27, "unit": "%"}, {"measurement": "logP", "setting": "[3]", "value": 1.6}, {"measurement": "pKa", "setting": "[4]", "value": 3.69}, {"measurement": "remaining at 3 h", "setting": "[5]", "value": "> 95", "unit": "%"}, {"measurement": "EC50", "setting": "Aorta", "value": 14, "unit": "µM"}, {"measurement": "remaining at 3 h", "setting": "[6]", "value": "> 97", "unit": "%"}]}, {"smiles": "CC(C)(CO[N+](=O)[O-])C(=O)Oc1ccccc1C(=O)O", "values": [{"measurement": "half-life", "setting": "[1]", "value": 542, "unit": "min"}, {"measurement": "inhibition at 300 µM", "setting": "Plasma [2]", "value": 26, "unit": "%"}, {"measurement": "logP", "setting": "[3]", "value": 1.6}, {"measurement": "pKa", "setting": "[4]", "value": 3.69}, {"measurement": "remaining at 3 h", "setting": "[5]", "value": "> 95", "unit": "%"}, {"measurement": "EC50", "setting": "Aorta", "value": 6.2, "unit": "µM"}, {"measurement": "remaining at 3 h", "setting": "[6]", "value": "> 97", "unit": "%"}]}, {"smiles": "CC(C)(CCC(CO[N+](=O)[O-])O[N+](=O)[O-])C(=O)Oc1ccccc1C(=O)O", "note": "(stereo not given)", "values": [{"measurement": "Activity", "setting": "Plasma [7]", "value": "inactive"}, {"measurement": "half-life", "setting": "[1]", "value": 912, "unit": "min"}, {"measurement": "logP", "setting": "[3]", "value": 1.6}, {"measurement": "pKa", "setting": "[4]", "value": 3.69}, {"measurement": "remaining at 3 h", "setting": "[5]", "value": "> 95", "unit": "%"}, {"measurement": "EC50", "setting": "Aorta", "value": 5.3, "unit": "µM"}, {"measurement": "remaining at 3 h", "setting": "[6]", "value": "> 97", "unit": "%"}]}, {"smiles": "O=C(CCO[N+](=O)[O-])Oc1ccccc1C(=O)O", "values": [{"measurement": "half-life", "setting": "[1]", "value": 15.6, "unit": "min"}, {"measurement": "logP", "setting": "[3]", "value": 1.6}, {"measurement": "pKa", "setting": "[4]", "value": 3.69}, {"measurement": "remaining at 3 h", "setting": "[5]", "value": 55, "unit": "%"}, {"measurement": "EC50", "setting": "Aorta", "value": 37, "unit": "µM"}, {"measurement": "IC50", "setting": "Plasma [8]", "value": 186, "unit": "µM"}, {"measurement": "remaining at 3 h", "setting": "[6]", "value": "> 90", "unit": "%"}]}, {"smiles": "O=C(CCCCO[N+](=O)[O-])Oc1ccccc1C(=O)O", "values": [{"measurement": "half-life", "setting": "[1]", "value": 45.6, "unit": "min"}, {"measurement": "logP", "setting": "[3]", "value": 1.6}, {"measurement": "pKa", "setting": "[4]", "value": 3.69}, {"measurement": "remaining at 3 h", "setting": "[5]", "value": "> 95", "unit": "%"}, {"measurement": "EC50", "setting": "Aorta", "value": 21, "unit": "µM"}, {"measurement": "IC50", "setting": "Plasma [8]", "value": 91, "unit": "µM"}, {"measurement": "remaining at 3 h", "setting": "[6]", "value": "> 97", "unit": "%"}]}, {"smiles": "O=C(CC(CO[N+](=O)[O-])O[N+](=O)[O-])Oc1ccccc1C(=O)O", "note": "(stereo not given)", "values": [{"measurement": "half-life", "setting": "[1]", "value": 16.8, "unit": "min"}, {"measurement": "logP", "setting": "[3]", "value": 1.6}, {"measurement": "pKa", "setting": "[4]", "value": 3.69}, {"measurement": "remaining at 3 h", "setting": "[5]", "value": 20, "unit": "%"}, {"measurement": "EC50", "setting": "Aorta", "value": 9.2, "unit": "µM"}, {"measurement": "IC50", "setting": "Plasma [8]", "value": 119, "unit": "µM"}, {"measurement": "remaining at 3 h", "setting": "[6]", "value": "> 85", "unit": "%"}]}, {"smiles": "O=C(CCCC(CO[N+](=O)[O-])O[N+](=O)[O-])Oc1ccccc1C(=O)O", "note": "(stereo not given)", "values": [{"measurement": "half-life", "setting": "[1]", "value": 292, "unit": "min"}, {"measurement": "inhibition at 300 µM", "setting": "Plasma [2]", "value": 6.7, "unit": "%"}, {"measurement": "logP", "setting": "[3]", "value": 1.6}, {"measurement": "pKa", "setting": "[4]", "value": 3.69}, {"measurement": "remaining at 3 h", "setting": "[5]", "value": "> 95", "unit": "%"}, {"measurement": "EC50", "setting": "Aorta", "value": 5.8, "unit": "µM"}, {"measurement": "remaining at 3 h", "setting": "[6]", "value": "> 85", "unit": "%"}]}, {"smiles": "O=C(CCC(CO[N+](=O)[O-])O[N+](=O)[O-])Oc1ccccc1C(=O)O", "note": "(stereo not given)", "values": [{"measurement": "half-life", "setting": "[1]", "value": 245, "unit": "min"}, {"measurement": "inhibition at 300 µM", "setting": "Plasma [2]", "value": 15, "unit": "%"}, {"measurement": "logP", "setting": "[3]", "value": 1.6}, {"measurement": "pKa", "setting": "[4]", "value": 3.69}, {"measurement": "remaining at 3 h", "setting": "[5]", "value": "> 95", "unit": "%"}, {"measurement": "EC50", "setting": "Aorta", "value": 8.2, "unit": "µM"}, {"measurement": "remaining at 3 h", "setting": "[6]", "value": "> 85", "unit": "%"}]}, {"smiles": "O=C(CCCCCCO[N+](=O)[O-])Oc1ccccc1C(=O)O", "values": [{"measurement": "Activity", "setting": "Plasma [7]", "value": "inactive"}, {"measurement": "half-life", "setting": "[1]", "value": 71.4, "unit": "min"}, {"measurement": "logP", "setting": "[3]", "value": 1.6}, {"measurement": "pKa", "setting": "[4]", "value": 3.69}, {"measurement": "remaining at 3 h", "setting": "[5]", "value": "> 95", "unit": "%"}, {"measurement": "EC50", "setting": "Aorta", "value": 8.1, "unit": "µM"}, {"measurement": "remaining at 3 h", "setting": "[6]", "value": "> 97", "unit": "%"}]}, {"smiles": "O=C(CCCO[N+](=O)[O-])Oc1ccccc1C(=O)O", "values": [{"measurement": "half-life", "setting": "[1]", "value": 28.2, "unit": "min"}, {"measurement": "logP", "setting": "[3]", "value": 1.6}, {"measurement": "pKa", "setting": "[4]", "value": 3.69}, {"measurement": "remaining at 3 h", "setting": "[5]", "value": "> 95", "unit": "%"}, {"measurement": "EC50", "setting": "Aorta", "value": 23, "unit": "µM"}, {"measurement": "IC50", "setting": "Plasma [8]", "value": 24, "unit": "µM"}, {"measurement": "remaining at 3 h", "setting": "[6]", "value": "> 97", "unit": "%"}]}, {"smiles": "O=C(O)c1ccccc1O", "note": "[SALICYLIC ACID]", "values": [{"measurement": "remaining at 3 h", "setting": "[5]", "value": "> 90", "unit": "%"}, {"measurement": "remaining at 3 h", "setting": "[6]", "value": 85, "unit": "%"}]}, {"smiles": "O=C(CCCCC(CO[N+](=O)[O-])O[N+](=O)[O-])Oc1ccccc1C(=O)O", "note": "(stereo not given)", "values": [{"measurement": "Activity", "setting": "Plasma [7]", "value": "inactive"}, {"measurement": "half-life", "setting": "[1]", "value": 375, "unit": "min"}, {"measurement": "logP", "setting": "[3]", "value": 1.6}, {"measurement": "pKa", "setting": "[4]", "value": 3.69}, {"measurement": "remaining at 3 h", "setting": "[5]", "value": "> 95", "unit": "%"}, {"measurement": "EC50", "setting": "Aorta", "value": 3.1, "unit": "µM"}, {"measurement": "remaining at 3 h", "setting": "[6]", "value": "> 85", "unit": "%"}]}, {"smiles": "CC(=O)Oc1ccccc1C(=O)O", "note": "[ASPIRIN]", "values": [{"measurement": "half-life", "setting": "[1]", "value": 63.6, "unit": "min"}, {"measurement": "Activity", "setting": "Rattus norvegicus [9]", "value": 47, "unit": "%"}, {"measurement": "logP", "setting": "[3]", "value": 1.14}, {"measurement": "Activity", "setting": "Rattus norvegicus [10]", "value": 53.5, "unit": "%"}, {"measurement": "remaining at 3 h", "setting": "[5]", "value": "> 90", "unit": "%"}, {"measurement": "remaining at 3 h", "setting": "[6]", "value": "> 90", "unit": "%"}]}]}
